According to ChEMBL document CHEMBL5375970, “Discovery of Potent and Selective WDR5 Proteolysis Targeting Chimeras as Potential Therapeutics for Pancreatic Cancer” (J Med Chem, 2023):
Active and inactive are the calls of the source.

How the values were obtained:
[1] = target: WD repeat-containing protein 5 (Homo sapiens, UniProt P61964); assay: Binding affinity to full-length N-terminal His-tagged WDR5 (unknown origin) expressed in Escherichia coli BL21 (DE3) cells assessed as dissociation constant by isothermal titration calorimetry
Summary of the method: (§1)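 Inverse ITC was run with His-tagged VCB (pVHL54–213 co-expressed with EloB1–104 and EloC1–112) and E. coli BL21(DE3)-expressed WDR5, both purified by HisTrap and Superdex 200 gel filtration. Titrations were VCB into ligand, VCB into the ligand–WDR5 complex, and WDR5 into ligand. Three independent replicates were done, reported as mean ± SD, and the first injection was excluded from fitting.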

[2] = Binding affinity to His-tagged VCB/full-length N-terminal His-tagged WDR5 (unknown origin) expressed in Escherichia coli BL21 (DE3) cells assessed as dissociation constant by isothermal titration calorimetry; design: species or system Homo sapiens; summary of the method: as §1
[3] = target: T1, von Hippel-Lindau disease tumor suppressor/WD repeat-containing protein 5 (Homo sapiens, UniProt P61964+P40337); assay: PROTAC activity at VHL/WDR5 in human MIA PaCa-2 cells assessed as degradation of WDR5 protein incubated for 18 hrs by Western blotting analysis; format: cell-based
Summary of the method: (§2)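 Five PDAC lines (MIA PaCa-2 in DMEM; BxPC-3, HPAF-II, Panc10.05 and PANC-1 in RPMI 1640; all with 10% FBS) given DMSO or compound over a concentration range up to 50 μM for 18 h. Lysates immunoblotted for WDR5 against tubulin. For MIA PaCa-2, DC50 and Dmax were fitted from 4 independent experiments.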

[4] = target: T1, von Hippel-Lindau disease tumor suppressor/WD repeat-containing protein 5; assay: PROTAC activity at VHL/WDR5 in human BXPC-3 cells assessed as degradation of WDR5 protein incubated for 18 hrs by Western blotting analysis; format: cell-based; summary of the method: as §2
[5] = target: T1, von Hippel-Lindau disease tumor suppressor/WD repeat-containing protein 5; assay: PROTAC activity at VHL/WDR5 in human HPAF-II cells assessed as degradation of WDR5 protein incubated for 18 hrs by Western blotting analysis; format: cell-based; summary of the method: as §2
[6] = target: T1, von Hippel-Lindau disease tumor suppressor/WD repeat-containing protein 5; assay: PROTAC activity at VHL/WDR5 in human Panc1005 cells assessed as degradation of WDR5 protein incubated for 18 hrs by Western blotting analysis; format: cell-based; summary of the method: as §2
[7] = target: T1, von Hippel-Lindau disease tumor suppressor/WD repeat-containing protein 5; assay: PROTAC activity at VHL/WDR5 in human PANC-1 cells assessed as degradation of WDR5 protein incubated for 18 hrs by Western blotting analysis; format: cell-based; summary of the method: as §2
[8] = target: T1, von Hippel-Lindau disease tumor suppressor/WD repeat-containing protein 5; assay: PROTAC activity at VHL/WDR5 in human MIA PaCa-2 cells assessed as hook effect upto 50 uM incubated for 18 hrs by Western blotting analysis; format: cell-based; summary of the method: as §2
[9] = target: T1, von Hippel-Lindau disease tumor suppressor/WD repeat-containing protein 5; assay: PROTAC activity at VHL/WDR5 in human BXPC-3 cells assessed as hook effect upto 50 uM incubated for 18 hrs by Western blotting analysis; format: cell-based; summary of the method: as §2
[10] = target: T1, von Hippel-Lindau disease tumor suppressor/WD repeat-containing protein 5; assay: PROTAC activity at VHL/WDR5 in human HPAF-II cells assessed as hook effect upto 50 uM incubated for 18 hrs by Western blotting analysis; format: cell-based; summary of the method: as §2
[11] = target: T1, von Hippel-Lindau disease tumor suppressor/WD repeat-containing protein 5; assay: PROTAC activity at VHL/WDR5 in human Panc1005 cells assessed as hook effect upto 50 uM incubated for 18 hrs by Western blotting analysis; format: cell-based; summary of the method: as §2
[12] = target: T1, von Hippel-Lindau disease tumor suppressor/WD repeat-containing protein 5; assay: PROTAC activity at VHL/WDR5 in human PANC-1 cells assessed as hook effect upto 50 uM incubated for 18 hrs by Western blotting analysis; format: cell-based; summary of the method: as §2
[13] = target: T1, von Hippel-Lindau disease tumor suppressor/WD repeat-containing protein 5; assay: PROTAC activity at VHL/WDR5 in human MIA PaCa-2 cells assessed as decrease in WDR5 protein by measuring degradation concentration incubated for 18 hrs by Western blotting analysis; format: cell-based
Summary of the method: (§3)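 MIA PaCa-2 cells were grown in DMEM with 10% FBS and treated with a concentration series for 18 h. Total lysates were Western blotted for WDR5 against a tubulin loading control using fluorescent secondary antibodies. DC50 and Dmax were fitted from 4 independent experiments.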

[14] = target: T1, von Hippel-Lindau disease tumor suppressor/WD repeat-containing protein 5; assay: PROTAC activity at VHL/WDR5 in human MIA PaCa-2 cells assessed as maximal degradation of WDR5 protein incubated for 18 hrs by Western blotting analysis relative to control; format: cell-based; summary of the method: as §3
[15] = target: T1, von Hippel-Lindau disease tumor suppressor/WD repeat-containing protein 5; assay: PROTAC activity at VHL/WDR5 in human MIA PaCa-2 cells assessed as degradation of WDR5 protein at 0.1 uM by Western blotting analysis; format: cell-based; settings: TDE = time-dependent effect
Summary of the method: (§4)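 Time course: MIA PaCa-2 cells given DMSO or 0.1 μM compound and harvested at the indicated times. Lysates immunoblotted for WDR5, with tubulin as loading control. Representative of at least two independent experiments.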

[16] = target: T1, von Hippel-Lindau disease tumor suppressor/WD repeat-containing protein 5; assay: PROTAC activity at VHL/WDR5 in human MIA PaCa-2 cells assessed as degradation of WDR5 protein at 0.1 uM incubated for 2 hrs by Western blotting analysis; format: cell-based; summary of the method: as §4
[17] = target: T1, von Hippel-Lindau disease tumor suppressor/WD repeat-containing protein 5; assay: PROTAC activity at VHL/WDR5 in human MIA PaCa-2 cells assessed as maximal degradation of WDR5 protein at 0.1 uM incubated for 24 hrs by Western blotting analysis; format: cell-based; summary of the method: as §4
[18] = target: T1, von Hippel-Lindau disease tumor suppressor/WD repeat-containing protein 5; assay: PROTAC activity at VHL/WDR5 in human MIA PaCa-2 cells assessed as degradation of WDR5 protein at 0.5 uM incubated for 4 hrs in presence of carfilzomib by Western blotting analysis; format: cell-based
Summary of the method: (§5)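 Rescue: MIA PaCa-2 cells pretreated for 2 h with 0.4 μM carfilzomib or with OICR-9429 at several concentrations, then given DMSO or 0.5 μM compound for a further 4 h. WDR5 immunoblotted against tubulin. Representative of at least two experiments.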

[19] = target: T1, von Hippel-Lindau disease tumor suppressor/WD repeat-containing protein 5; assay: PROTAC activity at VHL/WDR5 in human MIA PaCa-2 cells assessed as degradation of WDR5 protein at 0.5 uM incubated for 4 hrs in presence of OICR-9429 by Western blotting analysis; format: cell-based; summary of the method: as §5
[20] = target: T1, von Hippel-Lindau disease tumor suppressor/WD repeat-containing protein 5; assay: PROTAC activity at VHL/WDR5 in human MIA PaCa-2 cells assessed as degradation of WDR5 protein at 1.5 uM incubated for 2 hrs by Western blotting analysis; format: cell-based
Summary of the method: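 MIA PaCa-2 cells given DMSO or 1.5 μM compound for 2 h. Lysates prepared for proteomics were checked by WDR5 immunoblot.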

[21] = target: T1, von Hippel-Lindau disease tumor suppressor/WD repeat-containing protein 5; assay: PROTAC activity at VHL/WDR5 in human MIA PaCa-2 cells assessed as degradation of WDR5 protein at 1.5 uM incubated for 2 hrs by TMT-labeled mass spectrometry based quantitative proteomics assay; format: cell-based
Summary of the method: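 TMT proteomics: MIA PaCa-2 cells given DMSO or 1.5 μM compound (2 h in the figure legend, 2.5 h in the methods). Cells lysed in 8 M urea pH 8.0, reduced with DTT, alkylated with iodoacetamide, then digested with LysC/trypsin overnight at 37 °C. Peptides TMT10plex-labelled and analyzed by MS. Cutoffs P < 0.01 and log2 fold change > 0.5, three biological replicates.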

MIA PaCa-2 = assay: Growth inhibition of human MIA PaCa-2 cells incubated for 6 days by MTS assay; format: functional; settings: MIA PaCa-2, 144 h, time 6 day
Summary of the method: (§6)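 MTS read-out. PDAC cells seeded at 500 or 1000 per well and exposed to a compound concentration series for 6 days, with medium plus fresh compound replaced every 2 days. MTS incubated 0.5–2 h, absorbance read at 490 nm. Growth normalized to DMSO. Three independent experiments, mean ± SEM; GI50 by nonlinear regression.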

BXPC-3 = assay: Growth inhibition of human BXPC-3 cells incubated for 6 days by MTS assay; format: functional; settings: BXPC-3, 144 h, time 6 day; summary of the method: as §6
HPAF-II = assay: Growth inhibition of human HPAF-II cells incubated for 6 days by MTS assay; format: functional; settings: 144 h, time 6 day; summary of the method: as §6
Panc1005 = assay: Growth inhibition of human Panc1005 cells incubated for 6 days by MTS assay; format: functional; settings: Panc1005, 144 h, time 6 day; summary of the method: as §6
PANC-1 = assay: Growth inhibition of human PANC-1 cells incubated for 6 days by MTS assay; format: functional; settings: PANC-1, 144 h, time 6 day; summary of the method: as §6
[22] = Cmax in Swiss albino mouse at 75 mg/kg,ip administration measured for 0.5 hrs by LC-MS/MS analysis; format: ADME, organism-based; design: time 0.5 hrs, dose 75 mg/kg, route ip; settings: in vivo
Summary of the method: (§7)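 Six male Swiss albino mice were each given one intraperitoneal dose of a solution formulation at 75 mg/kg. […] Plasma was quantified by LC–MS/MS (LLOQ 5.03 ng/mL), values are means of three mice per time point, and PK was derived by nonlinear regression.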

[23] = AUC (0 to last) in Swiss albino mouse at 75 mg/kg,ip administration measured for 0.5 to 12 hrs by LC-MS/MS analysis; format: ADME, organism-based; design: time upper 12 hrs, dose 75 mg/kg, time lower 0.5 hrs, route ip; settings: in vivo; summary of the method: as §7
[24] = Drug distribution in Swiss albino mouse plasma at 75 mg/kg,ip administration measured for 4 hrs by LC-MS/MS analysis; format: ADME, organism-based; summary of the method: as §7
[25] = Drug distribution in Swiss albino mouse plasma at 75 mg/kg,ip administration measured for 12 hrs by LC-MS/MS analysis; format: ADME, organism-based; summary of the method: as §7
[26] = Toxicity in Swiss albino mouse assessed as clinical signs of toxicity at 75 mg/kg,ip observed after 0.5 to 12 hrs; format: organism-based; settings: in vivo, time 0.5-12 hrs
Summary of the method: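 Six male Swiss albino mice were given one intraperitoneal dose of a solution formulation at 75 mg/kg and observed for clinical signs during the 12 h PK sampling period (0.5–12 h).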

Question: Which Kd [1] does the source give for Cc1ncsc1-c1ccc(CNC(=O)[C@@H]2C[C@@H](O)CN2C(=O)[C@@H](NC(=O)CNC(=O)c2ccc(F)c(-c3ccc(N4C[C@@H](C)N(C)[C@@H](C)C4)c(NC(=O)c4c[nH]c(=O)cc4C(F)(F)F)c3)c2)C(C)(C)C)cc1 here?
Answer: 0.122 µM

Question: And the Kd [2]?
Answer: 0.232 µM

Question: What about the Activity [3] of the same molecule?
Answer: Dose-Dependent Effect

Question: What about the Activity [4] of the same molecule?
Answer: Dose-Dependent Effect

Question: What about the Activity [5] of the same molecule?
Answer: Dose-Dependent Effect

Question: What about the Activity [6] of the same molecule?
Answer: Dose-Dependent Effect

Question: And the Activity [7]?
Answer: Dose-Dependent Effect

Question: And the Activity [8]?
Answer: inactive

Question: What about the Activity [9] of the same molecule?
Answer: inactive

Question: And the Activity [10]?
Answer: inactive

Question: What about the Activity [11] of the same molecule?
Answer: inactive

Question: And the Activity [12]?
Answer: inactive

Question: And the DC50 [13]?
Answer: 0.092 µM

Question: And the Emax [14]?
Answer: 73%

Question: What about the Activity [15] of the same molecule?
Answer: Tde

Question: And the Activity [16]?
Answer: Active

Question: And the Activity [17]?
Answer: Active

Question: What about the Activity [18] of the same molecule?
Answer: inactive

Question: What about the Activity [19] of the same molecule?
Answer: Active

Question: What about the Activity [20] of the same molecule?
Answer: Active

Question: What about the Activity [21] of the same molecule?
Answer: Active

Question: And the GI50 (MIA PaCa-2)?
Answer: 5.7 µM

Question: And the GI50 (BXPC-3)?
Answer: 4 µM

Question: What about the GI50 (HPAF-II) of the same molecule?
Answer: 9.2 µM

Question: And the GI50 (Panc1005)?
Answer: 14.3 µM

Question: And the GI50 (PANC-1)?
Answer: 32.7 µM

Question: And the Cmax [22]?
Answer: 5000 nM

Question: And the AUC(0-t) [23]?
Answer: 7300 ng·h/mL

Question: What about the concentration at 4 h [24] of the same molecule?
Answer: 1000 nM

Question: What about the concentration at 12 h [25] of the same molecule?
Answer: > 100 nM

Question: And the Activity [26]?
Answer: Non-Toxic
